Assay results as given in ChEMBL document CHEMBL1128220, “Syntheses and antimalarial activities of N-substituted 11-azaartemisinins” (J Med Chem, 1995).

Columns and labels:
Mus musculus [1] = experiment: In vivo study of Plasmodium berghei in mice (Mus musculus) was determined by number of dead mice (Mus musculus) after 19 days post infection at the dose of 32 mg/kg/day; assay type: ADME, organism-based; conditions: 456 h
Procedure, shortened: (§1)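 Mice infected with Plasmodium berghei were dosed in mg/kg/day, from 0 for untreated controls up to 256. Deaths were logged by the day postinfection on which they occurred. Surviving mice were counted 60 days after infection. Treated groups held 5 or 7 mice.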

Mus musculus [2] = experiment: Number of mice alive 60 days after infection at the dose of 128 mg/kg/day among the 7 mice tested; assay type: functional; procedure, shortened: as §1
Mus musculus [3] = experiment: In vivo study of Plasmodium berghei in mice (Mus musculus) was determined by number of dead mice (Mus musculus) after 20 days post infection at the dose of 32 mg/kg/day; assay type: ADME, organism-based; conditions: 480 h; procedure, shortened: as §1
Mus musculus [4] = experiment: Number of mice alive 60 days after infection at the dose of 8 mg/kg/day among the 7 mice tested; assay type: functional; procedure, shortened: as §1
Mus musculus [5] = experiment: In vivo study of Plasmodium berghei in mice (Mus musculus) was determined by number of dead mice (Mus musculus) after 16 days post infection at the dose of 8 mg/kg/day; assay type: ADME, organism-based; conditions: 384 h; procedure, shortened: as §1
Mus musculus [6] = experiment: In vivo study of Plasmodium berghei in mice (Mus musculus) was determined by number of dead mice (Mus musculus) after 27 days post infection at the dose of 32 mg/kg/day; assay type: ADME, organism-based; conditions: 648 h; procedure, shortened: as §1
Mus musculus [7] = experiment: In vivo study of control in mice was determined by no. of dead mice after 8 days post infection at the dose of 0 mg/kg/day; assay type: ADME, organism-based; conditions: 192 h; procedure, shortened: as §1
Mus musculus [8] = experiment: In vivo study of control in mice was determined by no. of dead mice after 9 days post infection at the dose of 0 mg/kg/day; assay type: ADME, organism-based; conditions: 216 h; procedure, shortened: as §1
Mus musculus [9] = experiment: Number of mice alive 60 days after infection at the dose of 32 mg/kg/day among the 7 mice tested; assay type: functional; procedure, shortened: as §1
Mus musculus [10] = experiment: In vivo study of control in mice was determined by no. of dead mice after 10 days post infection at the dose of 0 mg/kg/day; assay type: ADME, organism-based; conditions: 240 h; procedure, shortened: as §1
Mus musculus [11] = experiment: In vivo study of Plasmodium berghei in mice (Mus musculus) was determined by number of dead mice (Mus musculus) after 14 days post infection at the dose of 8 mg/kg/day; assay type: ADME, organism-based; conditions: 336 h; procedure, shortened: as §1
Mus musculus [12] = experiment: In vivo study of Plasmodium berghei in mice (Mus musculus) was determined by number of dead mice (Mus musculus) after 18 days post infection at the dose of 32 mg/kg/day; assay type: ADME, organism-based; conditions: 432 h; procedure, shortened: as §1
Mus musculus [13] = experiment: In vivo study of control in mice was determined by no. of dead mice after 7 days post infection at the dose of 0 mg/kg/day; assay type: ADME, organism-based; conditions: 168 h; procedure, shortened: as §1
Mus musculus [14] = experiment: In vivo study of Plasmodium berghei in mice (Mus musculus) was determined by number of dead mice (Mus musculus) after 13 days post infection at the dose of 8 mg/kg/day; assay type: ADME, organism-based; conditions: 312 h; procedure, shortened: as §1
Mus musculus [15] = experiment: In vivo study of Plasmodium berghei in mice (Mus musculus) was determined by number of dead mice (Mus musculus) after 12 days post infection at the dose of 32 mg/kg/day; assay type: ADME, organism-based; conditions: 288 h; procedure, shortened: as §1
Mus musculus [16] = experiment: In vivo study of Plasmodium berghei in mice (Mus musculus) was determined by number of dead mice (Mus musculus) after 17 days post infection at the dose of 128 mg/kg/day; assay type: ADME, organism-based; conditions: 408 h; procedure, shortened: as §1
Mus musculus [17] = experiment: Number of mice alive 60 days after infection at the dose of 0 mg/kg/day among the 7 mice tested; assay type: functional; procedure, shortened: as §1
Plasmodium falciparum = experiment: In vitro antimalarial activity for chloroquine-resistant Plasmodium falciparum FCR3 relative to artemisinin; assay type: functional
Mus musculus [18] = experiment: In vivo study of compound in mice was determined by no. of dead mice after 16 days post infection at the dose of 4 mg/kg/day; assay type: ADME, organism-based; conditions: 384 h; procedure, shortened: as §1
Mus musculus [19] = experiment: Number of mice alive 60 days after infection at the dose of 4 mg/kg/day among the 7 mice tested; assay type: functional; procedure, shortened: as §1
Mus musculus [20] = experiment: In vivo study of compound in mice was determined by no. of dead mice after 18 days post infection at the dose of 4 mg/kg/day; assay type: ADME, organism-based; conditions: 432 h; procedure, shortened: as §1
Mus musculus [21] = experiment: Number of mice alive 60 days after infection at the dose of 16 mg/kg/day among the 7 mice tested; assay type: functional; procedure, shortened: as §1
Mus musculus [22] = experiment: In vivo study of compound in mice was determined by no. of dead mice after 18 days post infection at the dose of 16 mg/kg/day; assay type: ADME, organism-based; conditions: 432 h; procedure, shortened: as §1
Mus musculus [23] = experiment: In vivo study of compound in mice was determined by no. of dead mice after 9 days post infection at the dose of 4 mg/kg/day; assay type: ADME, organism-based; conditions: 216 h; procedure, shortened: as §1
Mus musculus [24] = experiment: In vivo study of compound in mice was determined by no. of dead mice after 12 days post infection at the dose of 4 mg/kg/day; assay type: ADME, organism-based; conditions: 288 h; procedure, shortened: as §1
Mus musculus [25] = experiment: Number of mice alive 60 days after infection at the dose of 64 mg/kg/day among the 7 mice tested; assay type: functional; procedure, shortened: as §1
Mus musculus [26] = experiment: In vivo study of compound in mice was determined by no. of dead mice after 8 days post infection at the dose of 4 mg/kg/day; assay type: ADME, organism-based; conditions: 192 h; procedure, shortened: as §1
Mus musculus [27] = experiment: In vivo study of compound in mice was determined by no. of dead mice after 11 days post infection at the dose of 4 mg/kg/day; assay type: ADME, organism-based; conditions: 264 h; procedure, shortened: as §1
Mus musculus [28] = experiment: Number of mice alive 60 days after infection at the dose of 256 mg/kg/day among the 7 mice tested; assay type: functional; procedure, shortened: as §1
Mus musculus [29] = experiment: Number of mice alive 60 days after infection at the dose of 128 mg/kg/day among the 5 mice tested; assay type: functional; procedure, shortened: as §1
Mus musculus [30] = experiment: In vivo study of compound in mice was determined by no. of dead mice after 26 days post infection at the dose of 8 mg/kg/day; assay type: ADME, organism-based; conditions: 624 h; procedure, shortened: as §1
Mus musculus [31] = experiment: In vivo study of compound in mice was determined by no. of dead mice after 16 days post infection at the dose of 8 mg/kg/day; assay type: ADME, organism-based; conditions: 384 h; procedure, shortened: as §1
Mus musculus [32] = experiment: In vivo study of Plasmodium berghei in mice (Mus musculus) was determined by number of dead mice (Mus musculus) after 20 days post infection at the dose of 8 mg/kg/day; assay type: ADME, organism-based; conditions: 480 h; procedure, shortened: as §1
Mus musculus [33] = experiment: Number of mice alive 60 days after infection at the dose of 32 mg/kg/day among the 5 mice tested; assay type: functional; procedure, shortened: as §1
Mus musculus [34] = experiment: In vivo study of compound in mice was determined by no. of dead mice after 15 days post infection at the dose of 8 mg/kg/day; assay type: ADME, organism-based; conditions: 360 h; procedure, shortened: as §1
Mus musculus [35] = experiment: In vivo study of compound in mice was determined by no. of dead mice after 19 days post infection at the dose of 8 mg/kg/day; assay type: ADME, organism-based; conditions: 456 h; procedure, shortened: as §1
Mus musculus [36] = experiment: Number of mice alive 60 days after infection at the dose of 8 mg/kg/day among the 5 mice tested; assay type: functional; procedure, shortened: as §1

C[C@@H]1CC[C@H]2[C@@H](C)C(=O)O[C@@H]3O[C@@]4(C)CC[C@@H]1[C@]32OO4 [ARTEMISININ]
No. of dead mice (Mus musculus [1]): 1
No. of mice alive (Mus musculus [2]): 6
No. of dead mice (Mus musculus [3]): 1
No. of mice alive (Mus musculus [4]): 0
No. of dead mice (Mus musculus [5]): 2
No. of dead mice (Mus musculus [6]): 1
No. of dead mice (Mus musculus [7]): 2
No. of dead mice (Mus musculus [8]): 1
No. of mice alive (Mus musculus [9]): 2
No. of dead mice (Mus musculus [10]): 1
No. of dead mice (Mus musculus [11]): 2
No. of dead mice (Mus musculus [12]): 1
No. of dead mice (Mus musculus [13]): 3
No. of dead mice (Mus musculus [14]): 1
No. of dead mice (Mus musculus [15]): 1
No. of dead mice (Mus musculus [16]): 1
No. of mice alive (Mus musculus [17]): 0

CO[C@@]1(C)CC[C@@H]2C3C(CC[C@H]2C)[C@@H](C)C(=O)N[C@@H]3O1 (some centres not stated)
Relative activity (Plasmodium falciparum): 0.01

C[C@@H]1CCC2[C@@H](C)C(=O)N(Cc3ccco3)[C@@H]3O[C@@]4(C)CC[C@@H]1[C@@]23OO4 (some centres not stated)
Relative activity (Plasmodium falciparum): 1

C[C@@H]1CCC2[C@@H](C)C(=O)N(Cc3cccs3)[C@@H]3O[C@@]4(C)CC[C@@H]1[C@@]23OO4 (some centres not stated)
Relative activity (Plasmodium falciparum): 1.1

CCOC1O[C@@H]2O[C@@]3(C)CC[C@H]4[C@H](C)CCC([C@H]1C)[C@@]24OO3 (some centres not stated)
No. of dead mice (Mus musculus [18]): 1
No. of mice alive (Mus musculus [19]): 0
No. of dead mice (Mus musculus [20]): 2
No. of mice alive (Mus musculus [21]): 6
No. of dead mice (Mus musculus [22]): 1
No. of dead mice (Mus musculus [23]): 1
No. of dead mice (Mus musculus [24]): 1
No. of mice alive (Mus musculus [25]): 7
No. of dead mice (Mus musculus [26]): 1
No. of dead mice (Mus musculus [27]): 1
No. of mice alive (Mus musculus [28]): 7

C=CCN1C(=O)[C@H](C)C2CC[C@@H](C)[C@@H]3CC[C@@]4(C)OO[C@@]23[C@H]1O4 (some centres not stated)
Relative activity (Plasmodium falciparum): 0.8

CO[C@@]1(C)CC[C@@H]2C3C(CC[C@H]2C)[C@@H](C)C(=O)N(CC(C)(C)C)[C@@H]3O1 (some centres not stated)
Relative activity (Plasmodium falciparum): 0.001

C[C@@H]1CCC2[C@@H](C)C(=O)N(CC(C)(C)C)[C@@H]3O[C@@]4(C)CC[C@@H]1[C@@]23OO4 (some centres not stated)
Relative activity (Plasmodium falciparum): 9

C[C@@H]1CCC2[C@@H](C)C(=O)N(CC=O)[C@@H]3O[C@@]4(C)CC[C@@H]1[C@@]23OO4 (some centres not stated)
Relative activity (Plasmodium falciparum): 26
No. of mice alive (Mus musculus [29]): 5
No. of dead mice (Mus musculus [30]): 1
No. of dead mice (Mus musculus [31]): 1
No. of dead mice (Mus musculus [32]): 1
No. of mice alive (Mus musculus [33]): 5
No. of dead mice (Mus musculus [34]): 1
No. of dead mice (Mus musculus [35]): 1
No. of mice alive (Mus musculus [36]): 0

C[C@@H]1CCC2[C@@H](C)C(=O)N[C@@H]3O[C@@]4(C)CC[C@@H]1[C@@]23OO4 (some centres not stated)
Relative activity (Plasmodium falciparum): 1

CO[C@@]1(C)CC[C@@H]2C3C(CC[C@H]2C)[C@@H](C)C(=O)N(Cc2ccccn2)[C@@H]3O1 (some centres not stated)
Relative activity (Plasmodium falciparum): 0.008

C[C@@H]1CCC2[C@@H](C)C(=O)N(C)[C@@H]3O[C@@]4(C)CC[C@@H]1[C@@]23OO4 (some centres not stated)
Relative activity (Plasmodium falciparum): 2.6

C[C@@H]1CCC2[C@@H](C)C(=O)N(Cc3ccccn3)[C@@H]3O[C@@]4(C)CC[C@@H]1[C@@]23OO4 (some centres not stated)
Relative activity (Plasmodium falciparum): 22
